# Screens deposited in PubChem BioAssay by The Scripps Research Institute Molecular Screening Center.
# Compounds with a hit are over-represented: about 3.1% of the library has one in this group of screens.
# CHO parental Ca: counter-screen for OX1R antagonists: effect in parental CHO cells; 0.63% of 330,000 active; inhibition, % at 5.6 µM; parental CHO-K1, ATP-induced calcium, Fluo-8 fluorescence;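 active means inhibition above that plate's mean sample inhibition plus 3 SD, cut at about 26% in these data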;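 further: 0% = ATP-challenged DMSO wells and 100% = DMSO wells without ATP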
#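 Test system: parental CHO cells; detection: calcium-sensitive Fluo-8 fluorescence; evaluation: percent inhibition of calcium signal; also added: ATP as calcium-mobilizing challenge; repeats: one well per compound; control set: ATP-challenged DMSO wells low, unchallenged DMSO wells high; compound: single nominal dose of 5.6 µM per compound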
# GPR7 antagonist: antagonists of human GPR7 (neuropeptides B/W receptor 1); GPR7-expressing cells, fluorescence antagonist assay; inhibition, % at 4.4 µM; 1.1% of 290,000 active; in the data active means inhibition above about 16%, passing the limit was not always enough;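 further: cells stimulated with the agonist NPW; 0% = agonist with vehicle and 100% = vehicle without agonist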
# Target sequence (P48145 whole entry, looked up): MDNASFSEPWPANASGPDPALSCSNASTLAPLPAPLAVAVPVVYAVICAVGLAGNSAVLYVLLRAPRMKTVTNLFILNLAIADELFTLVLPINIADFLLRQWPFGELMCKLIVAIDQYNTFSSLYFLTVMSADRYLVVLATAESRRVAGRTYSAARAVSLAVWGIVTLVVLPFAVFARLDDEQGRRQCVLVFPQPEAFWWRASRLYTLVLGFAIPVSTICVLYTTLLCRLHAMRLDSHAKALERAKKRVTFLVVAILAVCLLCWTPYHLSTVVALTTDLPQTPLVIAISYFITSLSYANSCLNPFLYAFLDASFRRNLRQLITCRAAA
# OX1R antag-1: blocks the human orexin 1 receptor; inhibition, % at 5 µM; 0.43% of 330,000 active; CHO/OX1R cells, Fluo-8 calcium fluorescence, orexin A; O43613;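 active means inhibition above its plate's threshold, mean inhibition of all tested compounds on the plate plus 3 SD, cut at about 37% in these data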;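 further: 0% = orexin A challenge wells and 100% = SB-334867-A antagonist wells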
# OX1R antag-2: OX1R (human) antagonism. O43613. OX1R-expressing cells, FRET antagonist read-out. inhibition, % at 6.6 µM. 1.8% of 330,000 active; in the data active means inhibition mostly above about 38%, no sharp cut-off; inactive means mostly below about 40%;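 further: 0% = agonist challenge alone and 100% = reference antagonist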
# GalR3 antag: human GalR3 antagonism; O60755; HEK293 GalR3-CNG cAMP membrane potential fluorescence; galR3 body fused to GalR1 C-terminus; inhibition, % at 3 µM; 0.44% of 360,000 active; AID 651719;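 active means inhibition above the screen-wide average plus 3 SD, cut at about 13% in these data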;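 further: forskolin and galanin both at EC90 stimulate the cells; cAMP rise reported by CNG channel membrane potential dye signal; 0% = forskolin plus galanin with DMSO and 100% = forskolin alone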
# Target sequence (O60755 1-299 limits assumed): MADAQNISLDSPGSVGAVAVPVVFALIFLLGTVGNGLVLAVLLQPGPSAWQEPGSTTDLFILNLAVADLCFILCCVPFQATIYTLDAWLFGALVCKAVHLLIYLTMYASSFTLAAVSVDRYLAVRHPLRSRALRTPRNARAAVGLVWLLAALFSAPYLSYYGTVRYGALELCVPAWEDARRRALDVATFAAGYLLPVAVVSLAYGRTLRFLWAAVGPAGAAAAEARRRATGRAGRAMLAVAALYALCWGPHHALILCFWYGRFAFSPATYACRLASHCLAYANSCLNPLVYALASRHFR
# OX1R Ca confirm: OX1R (human) antagonism, confirmed; shares compounds with OX1R antag-1; AID 492963; CHO/OX1R cells, orexin A calcium Fluo-8 fluorescence; inhibition, % at 5 µM; 38% of 1,100 active; in the data active means inhibition above about 29%;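 further: 0% = agonist challenge alone and 100% = reference antagonist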
# CHO Ca triplic: counter-screen for OX1R antagonists: effect in parental CHO cells. shares compounds with OX1R antag-1. AID 492965. inhibition, % at 5.6 µM. parental CHO-K1, ATP-induced calcium, Fluo-8 fluorescence. 9.3% of 1,100 active;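 active means inhibition above a per-plate limit, the mean inhibition of that plate's test compounds plus 3 SD, cut at about 25% in these data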;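 further: 0% = ATP challenge with DMSO and 100% = DMSO without ATP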
# OX1R HTRF conf: confirmation of human orexin 1 receptor antagonists, HTRF format | shares compounds with OX1R antag-2 | OX1R-expressing cells, HTRF antagonist assay | inhibition, % at 6.6 µM | 49% of 1,800 active; in the data active means inhibition above about 55%;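 further: CHO cells expressing OX1R stimulated with orexin A at about EC80; 0% = agonist challenge alone and 100% = reference antagonist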
# CHO-K1 HTRF: counter-screen: parental CHO-K1 HTRF response; shares compounds with OX1R antag-2; parental CHO-K1 cells, HTRF counterscreen; inhibition, % at 6.6 µM; 48% of 1,800 active; in the data active means inhibition above about 17%;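 further: 0% = agonist challenge with vehicle and 100% = vehicle alone without agonist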
# * = called active by the depositor; nt = no result given.
SMILES,CHO parental Ca,GPR7 antagonist,OX1R antag-1,OX1R antag-2,GalR3 antag,OX1R Ca confirm,CHO Ca triplic,OX1R HTRF conf,CHO-K1 HTRF
CCCN1C(=O)/C(=C/c2ccc(N3CCOCC3)cc2)NC1=S,24,1,26,4,-8,15,19,nt,nt
CC(NS(=O)(=O)c1ccc(OCC(=O)Nc2cccc([N+](=O)[O-])c2)cc1)c1ccccc1 (configuration not stated),46,2,54*,66*,-5,60*,18,69*,8
O=C(Nc1ccc2nsnc2c1)c1cccs1,-6,-15,-13,20,-1,nt,nt,nt,nt
O=C1c2ccccc2C(=O)c2[nH]cnc21,nt,-13,nt,nt,-11,nt,nt,nt,nt
NS(=O)(=O)c1ccc(CNC(=O)C(Cc2ccccc2)NS(=O)(=O)c2ccccc2F)cc1 (configuration not stated),-1,3,26,-12,-8,-1,-6,nt,nt
CC(C)(C(=O)N1CCC1(C)C(=O)Nc1ccccc1Br)c1ccccc1 (configuration not stated),nt,nt,nt,nt,0,nt,nt,nt,nt
O=C(Nc1ccc2nn(-c3ccccc3)nc2c1)c1cccs1,1,-6,33,83*,-4,26,-2,55*,-1
CCOC(=O)C1CCN(c2cc3c(cc2NC(=O)c2ccccc2OCC)n(C)c(=O)n3C)CC1,-14,-32,34,35*,-6,-3,-13,20,-4
COc1ccccc1C(=O)Nc1nc2cc3c(cc2s1)OCO3,-8,-4,-11,23,-5,nt,nt,nt,nt
Cc1nc2ccccc2n1CC(=O)NC(C)C1CC2CCC1C2 (configuration not stated),-12,4,-24,41,-6,nt,nt,nt,nt
Cc1nc2cc(NC(=O)COc3ccccc3C#N)ccc2n1-c1ccccc1,3,10,102*,122*,0,83*,-4,92*,11
Cc1cc(N2CCN(C(=O)OC(C)(C)C)C[C@H]2C)ccc1Br,nt,nt,nt,nt,2,nt,nt,nt,nt
CC1CCCCN1CC(O)COCc1ccccc1 (configuration not stated),nt,19,nt,nt,-11,nt,nt,nt,nt
COc1ccc(-c2[nH]ncc2N=Nc2ccccc2)cc1,5,-14,28,98*,-2,25,2,45,13
CC(=O)Nc1sc(C)c(C)c1C(=O)OCC(=O)Nc1ccccc1,-5,nt,-5,13,-6,nt,nt,nt,nt
CCCCc1ccc(S(=O)(=O)NCCc2ccncc2)cc1,19,-2,26,76*,-4,0,6,36,3
COc1ccc(CCNc2nc3ccccc3n3nnnc23)cc1OC,-8,-10,-29,3,2,nt,nt,nt,nt
Cc1nc2ccc3nc(NC(=O)c4ccco4)sc3c2s1,-18,-6,61*,72*,-7,23,-5,84*,2
Cc1ccc(OCC(=O)N(C)CC(=O)Nc2ccc(Cl)c(C(F)(F)F)c2)c([N+](=O)[O-])n1,-28,nt,-9,9,-3,nt,nt,nt,nt
CCOC(=O)C1(C)CCN1C(=O)COc1ccc(C(C)(C)C)cc1 (configuration not stated),nt,nt,nt,nt,-4,nt,nt,nt,nt
CCN(CC)c1ccc(NC(=O)Cn2c(C(C)NC(=O)c3ccccc3)nc3ccccc32)cc1 (configuration not stated),-1,3,54*,93*,-2,61*,-13,88*,3
CC[C@]12c3[nH]c4cc(CCC(=O)N(C)C)ccc4c3CCN1C(=O)[C@@H](CC(=O)NCCC1=CCCCC1)C[C@@H]2C(=O)N1CCN(C(=O)c2ccco2)CC1,-18,nt,2,10,-6,nt,nt,nt,nt
CCN(CC)c1ccc(C(=O)NNC(=O)CCNC(=O)c2ccccc2)cc1,-14,nt,16,15,-3,nt,nt,nt,nt
Cc1cccc(NC(=O)c2cc(-c3cc(C)cc(C)c3O)n[nH]2)c1,7,0,40,64*,-9,17,4,69*,13
COc1cccc2cc(-c3nc4ccccc4o3)c(=O)oc12,-22,0,0,123*,-6,nt,nt,25,18*
SMILES,CHO parental Ca,GPR7 antagonist,OX1R antag-1,OX1R antag-2,GalR3 antag,OX1R Ca confirm,CHO Ca triplic,OX1R HTRF conf,CHO-K1 HTRF
Cc1ccc(S(=O)(=O)N2[C@@H](c3cccc(Cl)c3)C(C(=O)O)=CC[C@H]2c2ccc(C(C)C)cc2)cc1,10,nt,36,70*,-4,24,0,77*,7
COc1ccccc1C(=O)NCCc1c(C)[nH]c2c(C)ccc(F)c12,12,-6,26,50*,-8,2,-22,32,-4
COCCN(Cc1nc2ccccc2c(=O)[nH]1)C(=O)COc1c(C)cc(Cl)cc1C,-21,nt,39*,58*,-2,18,-16,70*,-1
CC(=O)Oc1ccccc1/C=C/c1nc2ccccc2c(=O)o1,-6,4,-19,2,-11,nt,nt,nt,nt
Cc1cccc(NC(=O)[C@@H]2CCCN2S(=O)(=O)c2ccc(Cl)cc2)c1,-22,nt,74*,91*,-3,55*,-27,89*,4
Cc1cc(C)cc(NC(=O)c2ccc([N+](=O)[O-])o2)c1,nt,-7,nt,nt,-6,nt,nt,nt,nt
COC(=O)c1ccccc1NC(=O)CC(=O)Nc1ccccc1C(=O)OC,-19,-1,40,79*,-7,56*,-7,84*,6
N#CC(=C1CCCC1)c1nc(-c2ccccc2O)cs1,-7,-6,67*,93*,nt,54*,-5,94*,-4
c1coc(CNc2nc3nonc3nc2NCc2ccco2)c1,25,-9,35,73*,-3,-3,-7,28,-15
COCCNC(=O)C(c1ccc(C)cc1)N(Cc1ccccc1)C(=O)CCC(=O)Nc1ccccn1 (configuration not stated),-21,-15,32,72*,-10,40*,-10,88*,1
CC1CCC(NC(=O)COC(=O)CSc2ccc(C(N)=O)cc2[N+](=O)[O-])CC1 (configuration not stated),1,nt,-13,51,-1,nt,nt,nt,nt
COc1cc(/C=N/NC(=O)c2cc(-c3cccc(Br)c3)nc3ccccc23)cc(OC)c1O,-14,nt,37,67*,-5,29*,-10,78*,3
